According to paper PMC3127012 (European Journal of Nuclear Medicine and Molecular Imaging, 2011):

Assay: Biodistribution: uptake of 111In-labelled peptides in normal tissues
Format: in vivo, mice
Outline: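 Female athymic BALB/c mice with s.c. A431-CCK2R (2 × 10^6 cells, left flank) and mock-transfected A431 (right flank) tumours, ~0.1–0.2 g after ~10 days; n = 5/group. 111In-DOTA-peptide (11 GBq/μmol, >95% radiochemical purity) injected into the tail vein. Blood and organs were dissected at 1 and 4 h p.i., weighed, and gamma-counted; %ID/g, mean ± SD. Blocking group: 1,000-fold molar excess of unlabelled peptide, dissected at 4 h.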

Row | Molecule | tissue uptake (mouse, in vivo, iv, 370 kBq (0.03 nmol)) [%ID/g] | blood levels relative to the other peptides investigated (BALB/c nude mice, 111In-labelled peptide, 1 h p.i.)
1 | CSCC[C@H](NC(=O)[C@H](Cc1c[nH]c2ccccc12)NC(=O)CNC(=O)[C@H](Cc1ccc(O)cc1)NC(=O)[C@H](C)NC(=O)[C@H](CCC(=O)O)NC(=O)[C@H](CCC(=O)O)NC(=O)[C@H](CCC(=O)O)NC(=O)[C@H](CCC(=O)O)NC(=O)[C@H](CCC(=O)O)NC(=O)[C@@H](CCC(=O)O)NC(=O)CN1CCN(CC(=O)O)CCN(CC(=O)O)CCN(CC(=O)O)CC1)C(=O)N[C@@H](CC(=O)O)C(=O)N[C@@H](Cc1ccccc1)C(N)=O [MG0] | > 48 | 
2 | DOTA-Gly-Ser-Cys-(Glu-Ala-Tyr-Gly-Trp-Nle-Asp-Phe-NH2)2 [MGD5] |  | tenfold higher
